The results in this text go back to ChEMBL document CHEMBL1156559, “Efficient synthesis and utilization of phenyl-substituted heteroaromatic carboxylic acids as aryl diketo acid isosteres in the design of novel HIV-1 integrase inhibitors” (Bioorg Med Chem Lett, 2008).

Data set [1] relates to Human immunodeficiency virus 1. The experiment in a line: Antiviral activity against HIV1 3B assessed as inhibition of virus-induced cytopathogenicity in human C8166 cells after 4 days by MTT assay. Format: functional, organism-based. To be noted: Human immunodeficiency virus 1, 3B, C8166, 96 h. The method in brief: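 Protection of C8166 cells from HIV-1-induced cytopathogenicity, expressed as the 50% effective concentration. Values are means of two separate experiments.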
(In general: Protection from cytopathic effect is a common read-out in antiviral testing.)

Data set [2] in a line: Cytotoxicity against human C8166 cells by MTT method. Type of data set: cell-based. The method, boiled down:
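C8166 cell proliferation measured by MTT, expressed as the concentration reducing proliferation by 50%. Values are means of two separate experiments.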
A general note: Tetrazolium dyes change colour on reduction, which living cells bring about.

Data set [3] can be described thus: Therapeutic index, ratio of CC50 for human C8166 cells to EC50 for HIV1 3B. To be noted: read-out: Ratio CC50/EC50. Format: cell-based. The method, boiled down: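 Computed as CC50/EC50 from the C8166 MTT cytostatic and HIV-1 cytoprotection assays, each a mean of two separate experiments.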
The target of data set [4] is T1, Human immunodeficiency virus type 1 integrase (Human immunodeficiency virus 1, UniProt Q7ZJM1). The data set can be described thus: Inhibition of HIV1 wild type integrase strand transfer activity. The method, boiled down: (§1)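 Wild-type integrase at 200 nM final was preincubated with inhibitor at 30 °C for 30 min. Buffer: 50 mM NaCl, 1 mM Hepes pH 7.5, 7.5 mM MnCl2, 0.1 mg/ml BSA, 10 mM 2-mercaptoethanol, 10% glycerol, 10% DMSO, 25 mM MOPS pH 7.2. Read-out was conversion of 21-mer DNA substrate to 19-mer (3'-processing) or to strand-transfer products. % inhibition was set against DNA-alone and DNA+IN controls. IC50 came from log concentration vs % inhibition.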
T1 sequence (Q7ZJM1 whole entry): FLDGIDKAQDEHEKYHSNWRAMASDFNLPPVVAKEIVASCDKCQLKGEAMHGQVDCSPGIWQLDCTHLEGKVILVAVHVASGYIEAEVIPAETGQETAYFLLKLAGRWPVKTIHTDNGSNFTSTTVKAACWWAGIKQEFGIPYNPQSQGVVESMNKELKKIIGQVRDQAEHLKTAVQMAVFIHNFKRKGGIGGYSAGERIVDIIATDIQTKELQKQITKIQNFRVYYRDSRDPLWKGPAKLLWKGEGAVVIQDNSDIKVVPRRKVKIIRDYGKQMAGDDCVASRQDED

For data set [5], the target named is T1, Human immunodeficiency virus type 1 integrase. The data set can be described thus: Inhibition of HIV1 wild type integrase 3'-processing activity. The method in brief: as §1

As for `O=C(O)c1cc(-c2ccc([N+](=O)[O-])cc2)on1`, in data set [1], the EC50 worked out at 199 µM. Besides, the CC50 in data set [2] was over 854 µM. In addition, the selectivity ratio in data set [3] is over 4.3. Moreover, the values for the IC50 in data set [4] and in data set [5] were 97 µM and over 100 µM, respectively.

On to `O=C(O)c1cc(-c2cccc(OCc3ccccc3)c2)no1`, for which the EC50 in data set [1] came to 7.2 µM. Further, half-maximal cytotoxicity in data set [2] (CC50) was put at 282 µM. In addition, the selectivity ratio in data set [3] came to 39.2. Besides, the half-maximal inhibitory concentration (IC50) in data set [4] is 81 µM; in data set [5] it was over 100 µM.

Take `O=C(O)c1cc(-c2cccc(OCc3ccccc3)c2)[nH]n1`: the EC50 in data set [1] came to 277 µM. The CC50 in data set [2] worked out at 640 µM. In addition, in data set [3], the selectivity ratio came to 2.31. Besides, the IC50 was 100 µM in data set [4] and over 100 µM in data set [5].

`O=C(O)c1cc(-c2ccc([N+](=O)[O-])cc2)[nH]n1`: the EC50 in data set [1] stood at 3.6 µM. In data set [2], this molecule registered a CC50 of over 857 µM. Also, the selectivity ratio in data set [3] was over 238. Also, the concentration for half-maximal inhibition (IC50) in data set [4] and in data set [5] was over 100 µM throughout.

For the molecule `COC(=O)c1cc(-c2ccc([N+](=O)[O-])cc2)[nH]n1`, in data set [1], the EC50 stood at 253 µM. The CC50 in data set [2] was over 809 µM. Besides, the selectivity ratio in data set [3] was over 3.2. Also, the IC50 in data set [4] and in data set [5] was over 100 µM in each case.

In the case of `O=C(O)c1cc(-c2cccc(OCc3ccccc3)c2)ns1`, the EC50 in data set [1] amounted to 51.7 µM. In data set [2], this molecule had a CC50 of 246 µM. Further, the selectivity ratio in data set [3] came out at 4.76. For the same molecule, the IC50 in data set [4] and in data set [5] was over 100 µM in each case.

Take `O=C(O)c1cc(-c2cccc(OCc3ccccc3)c2)on1`: in data set [1], the EC50 is 91 µM. In addition, the cytotoxic concentration (CC50) in data set [2] is 206 µM. The selectivity ratio in data set [3] was 2.27. For the same molecule, the IC50 is 68 µM in data set [4] and over 100 µM in data set [5].

For the molecule `O=C(O)c1csnc1-c1cccc(OCc2ccccc2)c1`, in data set [1], the EC50 is 58 µM. Also, the CC50 in data set [2] is over 642 µM. The selectivity ratio in data set [3] was over 11. For the same molecule, the IC50 in data set [4] and in data set [5] was over 100 µM throughout.

Consider `O=C(NO)c1cc(-c2cccc(OCc3ccccc3)c2)on1`, for which the EC50 in data set [1] stood at 62.8 µM. In addition, in data set [2], the CC50 was found to be 136 µM. For the same molecule, in data set [3], the selectivity ratio came to 2.17. The concentration for half-maximal inhibition (IC50) is 27 µM in data set [4] and over 100 µM in data set [5].

One may read the EC50 as the concentration that produces a half-maximal response. One may read the CC50 as the concentration giving 50% cytotoxicity. The low end stands for harm at low concentration, the high end for better tolerance by the cells. Usually IC50 stands for the concentration that inhibits the measured activity by half. Read a low IC50 as greater potency in that assay.
